Measured values as given in ChEMBL document CHEMBL3525995, “CYP3A-mediated generation of aldehyde and hydrazine in atazanavir metabolism” (Drug Metab Dispos, 2011).

What was measured:
Liver microsome [1] = assay: Drug metabolism in human liver microsomes treated with 50 uM atazanavir by LC-MS/MS analysis; assay type: ADME
Outline: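 Human liver microsomes (0.5 g protein/l) were incubated in PBS pH 7.4 with 50 μM substrate, in duplicate. After 5 min preincubation at 37°C, 1.0 mM NADPH (final) was added and the reaction ran 30 min with shaking; incubations without NADPH served as controls. Reactions were quenched with equal-volume acetonitrile, centrifuged and analyzed by UPLC-TOFMS.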

[2] = Drug level in wild type mouse urine treated with 50 mg/kg, po atazanavir by LC-MS/MS analysis; assay type: ADME, organism-based; set-up: dose 50 mg/kg, dosed compound name Azazanavir, route oral; settings: in vivo
Outline: (§1)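 Wild-type mice (n = 4) got a single oral 50 mg/kg dose and were housed individually in metabolic cages for 18 h, with urine and feces collected. Urine was diluted 1:4 in 50% acetonitrile and centrifuged. Feces were homogenized in water (1 mg/10 μl), mixed 1:1 with acetonitrile and centrifuged twice. Supernatants were analyzed by UPLC-TOFMS, with accurate mass (<10 ppm error) and MS/MS for identification.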

[3] = Drug level in wild type mouse feces treated with 50 mg/kg, po atazanavir by LC-MS/MS analysis; assay type: ADME, organism-based; set-up: dose 50 mg/kg, dosed compound name Azazanavir, route oral; settings: in vivo; outline: as §1
Cytochrome P450 3A4 [4] = biological target: T1, Cytochrome P450 3A4 (Homo sapiens, UniProt P08684); assay: Drug metabolism assessed as human CYP3A4-mediated formation at 50 uM by UPLC-TOFMS system; assay type: ADME; settings: recombinant enzyme
Outline: (§2)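 Each cDNA-expressed human P450 (CYP1A2, 2A6, 2B6, 2C8, 2C9, 2C19, 2D6, 2E1, 3A4; 2 pmol), plus a control, was incubated in PBS pH 7.4 with 50 μM substrate. After 5 min preincubation at 37°C, 1.0 mM NADPH (final) was added and the reaction ran 30 min with shaking. Ketoconazole (10 μM) was co-incubated as a CYP3A inhibitor, and NADPH-free incubations served as controls. Reactions were quenched with acetonitrile, centrifuged and analyzed by UPLC-TOFMS.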

Cytochrome P450 2D6 = Cytochrome P450 2D6 (Homo sapiens, UniProt P10635); assay: Drug level assessed as human CYP2D6-mediated compound formation treated with atazanavir at 50 uM by UPLC-TOFMS system; assay type: ADME; settings: recombinant enzyme; outline: as §2
[5] = Drug excretion in wild type mouse feces assessed as methyl (S)-1-((2S,3S)-4-(2-((S)-2-amino-3,3-dimethylbutanoyl)-1-(4-(pyridin-2-yl)benzyl)hydrazinyl)-3-hydroxy-1-phenylbutan-2-ylamino)-3,3-dimethyl-1-oxobutan-2-ylcarbamate formation at 50 mg/kg, po by LC-MS/MS analysis; assay type: ADME, organism-based; set-up: dose 50 mg/kg, dosed compound name Azazanavir, route oral; settings: in vivo; outline: as §1
[6] = Drug excretion in wildtype mouse feces assessed as ((S)-1-{(1S,2S)-1-Benzyl-2-hydroxy-3-[N'-((S)-2-methoxycarbonylamino-3,3-dimethyl-butyryl)-N-(4-pyridin-2-yl-benzyl)-hydrazino]-propylcarbamoyl}-3-hydroxy-2-hydroxymethyl-2-methyl-propyl)-carbamic acid methyl ester formation at 50 mg/kg, po by LC-MS/MS analysis; assay type: ADME, organism-based; set-up: dose 50 mg/kg, dosed compound name Azazanavir, route oral; settings: in vivo; outline: as §1
Cytochrome P450 3A4 [7] = biological target: T1, Cytochrome P450 3A4; assay: Drug level assessed as human CYP3A4-mediated (S)-methyl 3,3-dimethyl-1-oxo-1-(2-(4-(pyridin-2-yl)benzyl)hydrazinyl)butan-2-ylcarbamate formation treated with 50 uM atazanavir by UPLC-TOFMS system; assay type: ADME; settings: recombinant enzyme; outline: as §2
[8] = Drug excretion in wild type mouse urine assessed as (S)-methyl 3,3-dimethyl-1-oxo-1-(2-(4-(pyridin-2-yl)benzyl)hydrazinyl)butan-2-ylcarbamate formation at 50 mg/kg, po by LC-MS/MS analysis; assay type: ADME, organism-based; set-up: dose 50 mg/kg, dosed compound name Azazanavir, route oral; settings: in vivo; outline: as §1
Liver microsome [9] = assay: Drug metabolism in human liver microsomes assessed as ((S)-1-{(1S,2S)-1-Benzyl-2-hydroxy-3-[N'-((S)-2-methoxycarbonylamino-3,3-dimethyl-butyryl)-N-(4-pyridin-2-yl-benzyl)-hydrazino]-propylcarbamoyl}-3-hydroxy-2-hydroxymethyl-2-methyl-propyl)-carbamic acid methyl ester formation at 50 uM by LC-MS/MS analysis; settings: in vitro
[10] = Drug excretion in wildtype mouse urine assessed as ((S)-1-{(1S,2S)-1-Benzyl-2-hydroxy-3-[N'-((S)-2-methoxycarbonylamino-3,3-dimethyl-butyryl)-N-(4-pyridin-2-yl-benzyl)-hydrazino]-propylcarbamoyl}-3-hydroxy-2,2-dimethyl-propyl)-carbamic acid methyl ester formation at 50 mg/kg, po by LC-MS/MS analysis; assay type: ADME, organism-based; set-up: dose 50 mg/kg, dosed compound name Azazanavir, route oral; settings: in vivo; outline: as §1
[11] = Drug excretion in wildtype mouse feces assessed as ((S)-1-{(1S,2S)-1-Benzyl-2-hydroxy-3-[N'-((S)-2-methoxycarbonylamino-3,3-dimethyl-butyryl)-N-(4-pyridin-2-yl-benzyl)-hydrazino]-propylcarbamoyl}-3-hydroxy-2,2-dimethyl-propyl)-carbamic acid methyl ester formation at 50 mg/kg, po by LC-MS/MS analysis; assay type: ADME, organism-based; set-up: dose 50 mg/kg, dosed compound name Azazanavir, route oral; settings: in vivo; outline: as §1
Liver microsome [12] = assay: Drug metabolism in human liver microsomes assessed as (S)-methyl 3,3-dimethyl-1-oxo-1-(2-(4-(pyridin-2-yl)benzyl)hydrazinyl)butan-2-ylcarbamate formation at 50 uM by LC-MS/MS analysis; settings: in vitro
[13] = Drug excretion in wild type mouse urine assessed as methyl (S)-1-(2-((2S,3S)-3-((S)-2-amino-3,3-dimethylbutanamido)-2-hydroxy-4-phenylbutyl)-2-(4-(pyridin-2-yl)benzyl)hydrazinyl)-3,3-dimethyl-1-oxobutan-2-ylcarbamate formation at 50 mg/kg, po by LC-MS/MS analysis; assay type: ADME, organism-based; set-up: dose 50 mg/kg, dosed compound name Azazanavir, route oral; settings: in vivo; outline: as §1
[14] = Drug excretion in wildtype mouse feces assessed as {(S)-3-Hydroxy-1-[N'-[(2S,3S)-2-hydroxy-3-((S)-4-hydroxy-2-methoxycarbonylamino-3,3-dimethyl-butyrylamino)-4-phenyl-butyl]-N'-(4-pyridin-2-yl-benzyl)-hydrazinocarbonyl]-2,2-dimethyl-propyl}-carbamic acid methyl ester formation at 50 mg/kg, po by LC-MS/MS analysis; assay type: ADME, organism-based; set-up: dose 50 mg/kg, dosed compound name Azazanavir, route oral; settings: in vivo; outline: as §1
[15] = Drug excretion in wildtype mouse urine assessed as ((S)-1-{(1S,2S)-1-Benzyl-2-hydroxy-3-[N'-((S)-2-methoxycarbonylamino-3,3-dimethyl-butyryl)-N-(4-pyridin-2-yl-benzyl)-hydrazino]-propylcarbamoyl}-3-hydroxy-2-hydroxymethyl-2-methyl-propyl)-carbamic acid methyl ester formation at 50 mg/kg, po by LC-MS/MS analysis; assay type: ADME, organism-based; set-up: dose 50 mg/kg, dosed compound name Azazanavir, route oral; settings: in vivo; outline: as §1
Liver microsome [16] = assay: Drug metabolism in human liver microsomes assessed as methyl (S)-1-((2S,3S)-4-(2-((S)-2-amino-3,3-dimethylbutanoyl)-1-(4-(pyridin-2-yl)benzyl)hydrazinyl)-3-hydroxy-1-phenylbutan-2-ylamino)-3,3-dimethyl-1-oxobutan-2-ylcarbamate formation by LC-MS/MS analysis
[17] = Drug excretion in wildtype mouse urine assessed as {(S)-3-Hydroxy-1-[N'-[(2S,3S)-2-hydroxy-3-((S)-4-hydroxy-2-methoxycarbonylamino-3,3-dimethyl-butyrylamino)-4-phenyl-butyl]-N'-(4-pyridin-2-yl-benzyl)-hydrazinocarbonyl]-2,2-dimethyl-propyl}-carbamic acid methyl ester formation at 50 mg/kg, po by LC-MS/MS analysis; assay type: ADME, organism-based; set-up: dose 50 mg/kg, dosed compound name Azazanavir, route oral; settings: in vivo; outline: as §1
[18] = Drug excretion in wild type mouse feces assessed as methyl (S)-1-(2-((2S,3S)-3-((S)-2-amino-3,3-dimethylbutanamido)-2-hydroxy-4-phenylbutyl)-2-(4-(pyridin-2-yl)benzyl)hydrazinyl)-3,3-dimethyl-1-oxobutan-2-ylcarbamate formation at 50 mg/kg, po by LC-MS/MS analysis; assay type: ADME, organism-based; set-up: dose 50 mg/kg, dosed compound name Azazanavir, route oral; settings: in vivo; outline: as §1
[19] = Drug excretion in wildtype mouse urine assessed as ((S)-1-{(1S,2S)-1-Benzyl-2-hydroxy-3-[N'-((S)-2-methoxycarbonylamino-3,3-dimethyl-butyryl)-hydrazino propylcarbamoyl}-2,2-dimethyl-propyl)-carbamic acid methyl ester formation at 50 mg/kg, po by LC-MS/MS analysis; assay type: ADME, organism-based; set-up: dose 50 mg/kg, dosed compound name Azazanavir, route oral; settings: in vivo; outline: as §1
[20] = Drug excretion in wild type mouse assessed as (S)-methyl 3,3-dimethyl-1-oxo-1-(2-(4-(pyridin-2-yl)benzyl)hydrazinyl)butan-2-ylcarbamate formation at 50 mg/kg, po by LC-MS/MS analysis; assay type: ADME, organism-based; set-up: dose 50 mg/kg, dosed compound name Azazanavir, route oral; settings: in vivo; outline: as §1
[21] = Drug excretion in wildtype mouse feces assessed as ((S)-1-{(1S,2S)-1-Benzyl-2-hydroxy-3-[N'-((S)-2-methoxycarbonylamino-3,3-dimethyl-butyryl)-hydrazino propylcarbamoyl}-2,2-dimethyl-propyl)-carbamic acid methyl ester formation at 50 mg/kg, po by LC-MS/MS analysis; assay type: ADME, organism-based; set-up: dose 50 mg/kg, dosed compound name Azazanavir, route oral; settings: in vivo; outline: as §1
Liver microsome [22] = assay: Drug metabolism in human liver microsomes assessed as methyl (S)-1-(2-((2S,3S)-3-((S)-2-amino-3,3-dimethylbutanamido)-2-hydroxy-4-phenylbutyl)-2-(4-(pyridin-2-yl)benzyl)hydrazinyl)-3,3-dimethyl-1-oxobutan-2-ylcarbamate formation at 50 uM by LC-MS/MS analysis; settings: in vitro
Liver microsome [23] = assay: Drug metabolism in human liver microsomes assessed as ((S)-1-{(1S,2S)-1-Benzyl-2-hydroxy-3-[N'-((S)-2-methoxycarbonylamino-3,3-dimethyl-butyryl)-N-(4-pyridin-2-yl-benzyl)-hydrazino]-propylcarbamoyl}-3-hydroxy-2,2-dimethyl-propyl)-carbamic acid methyl ester formation at 50 uM by LC-MS/MS analysis; settings: in vitro
Liver microsome [24] = assay: Drug metabolism in human liver microsomes assessed as ((S)-1-{(1S,2S)-1-Benzyl-2-hydroxy-3-[N'-((S)-2-methoxycarbonylamino-3,3-dimethyl-butyryl)-hydrazino]-propylcarbamoyl}-2,2-dimethyl-propyl)-carbamic acid methyl ester formation at 50 uM by LC-MS/MS analysis; settings: in vitro
[25] = Drug excretion in wild type mouse urine assessed as methyl (S)-1-((2S,3S)-4-(2-((S)-2-amino-3,3-dimethylbutanoyl)-1-(4-(pyridin-2-yl)benzyl)hydrazinyl)-3-hydroxy-1-phenylbutan-2-ylamino)-3,3-dimethyl-1-oxobutan-2-ylcarbamate formation at 50 mg/kg, po by LC-MS/MS analysis; assay type: ADME, organism-based; set-up: dose 50 mg/kg, dosed compound name Azazanavir, route oral; settings: in vivo; outline: as §1

Measured: Compound recovery

T1 sequence (P08684 whole entry): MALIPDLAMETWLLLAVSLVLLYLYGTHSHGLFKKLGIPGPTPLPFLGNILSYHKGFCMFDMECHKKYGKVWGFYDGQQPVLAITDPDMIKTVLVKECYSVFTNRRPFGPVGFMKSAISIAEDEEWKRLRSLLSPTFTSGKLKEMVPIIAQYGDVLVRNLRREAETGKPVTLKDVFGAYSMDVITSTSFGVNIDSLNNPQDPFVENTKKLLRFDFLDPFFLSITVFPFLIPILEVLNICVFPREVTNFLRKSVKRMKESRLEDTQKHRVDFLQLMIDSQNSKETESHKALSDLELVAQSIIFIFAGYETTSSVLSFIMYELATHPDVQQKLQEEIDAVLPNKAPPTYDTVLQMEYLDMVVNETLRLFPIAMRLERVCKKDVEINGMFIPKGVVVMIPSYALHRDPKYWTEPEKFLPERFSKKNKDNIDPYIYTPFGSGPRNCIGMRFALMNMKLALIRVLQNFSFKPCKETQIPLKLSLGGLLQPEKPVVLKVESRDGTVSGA
Cytochrome P450 2D6, sequence (P10635 whole entry): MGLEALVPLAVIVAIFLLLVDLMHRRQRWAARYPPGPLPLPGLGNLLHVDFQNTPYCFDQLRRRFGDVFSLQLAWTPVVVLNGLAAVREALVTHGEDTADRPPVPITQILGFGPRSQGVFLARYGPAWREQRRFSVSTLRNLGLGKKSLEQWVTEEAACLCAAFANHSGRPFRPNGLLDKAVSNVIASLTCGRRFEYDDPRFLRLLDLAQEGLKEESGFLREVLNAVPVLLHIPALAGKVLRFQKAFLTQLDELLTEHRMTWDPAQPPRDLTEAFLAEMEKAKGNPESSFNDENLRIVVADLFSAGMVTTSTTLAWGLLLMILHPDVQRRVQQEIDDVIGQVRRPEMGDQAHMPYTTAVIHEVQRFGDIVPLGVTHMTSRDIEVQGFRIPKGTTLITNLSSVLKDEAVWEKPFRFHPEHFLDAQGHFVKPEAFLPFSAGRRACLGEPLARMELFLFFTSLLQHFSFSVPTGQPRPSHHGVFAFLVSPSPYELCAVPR

COC(=O)N[C@H](C(=O)NN(Cc1ccc(-c2ccccn2)cc1)C[C@H](O)[C@H](Cc1ccccc1)NC(=O)[C@@H](N)C(C)(C)C)C(C)(C)C
metabolite_detected: Liver microsome [1] | [2] | [3]

COC(=O)N[C@H](C(=O)NN(Cc1ccc(-c2ccccn2)cc1)C[C@H](O)[C@H](Cc1ccccc1)NC(=O)[C@@H](NC(=O)OC)C(C)(CO)CO)C(C)(C)C
metabolite_detected: Liver microsome [1] | [2] | [3]

COC(=O)N[C@H](C(=O)N[C@@H](Cc1ccccc1)[C@@H](O)CNN)C(C)(C)C
metabolite_detected: Liver microsome [1] | [2] | [3]

COC(=O)N[C@H](C(=O)NN(Cc1ccc(-c2ccccn2)cc1)C[C@H](O)[C@H](Cc1ccccc1)NC(=O)[C@@H](NC(=O)OC)C(C)(C)CO)C(C)(C)C
metabolite_detected: Liver microsome [1] | [2] | [3]

COC(=O)N[C@H](C(=O)NNC[C@H](O)[C@H](Cc1ccccc1)NC(=O)[C@@H](NC(=O)OC)C(C)(C)C)C(C)(C)C
metabolite_detected: Cytochrome P450 3A4 [4] | Liver microsome [1] | [2] | Cytochrome P450 2D6 | [3]

COC(=O)N[C@H](C(=O)N[C@@H](Cc1ccccc1)[C@@H](O)CN(Cc1ccc(-c2ccccn2)cc1)NC(=O)[C@@H](NC(=O)OC)C(C)(C)C)C(C)(C)C [ATAZANAVIR]
not listed: Liver microsome [1] | [2] | [3] | Cytochrome P450 3A4 [4] | Cytochrome P450 2D6
metabolite_detected: all other assays above

COC(=O)N[C@H](C(=O)NNCc1ccc(-c2ccccn2)cc1)C(C)(C)C
metabolite_detected: Liver microsome [1] | [2] | [3]

COC(=O)N[C@H](C(=O)N[C@@H](Cc1ccccc1)[C@@H](O)CN(Cc1ccc(-c2ccccn2)cc1)NC(=O)[C@@H](NC(=O)OC)C(C)(C)CO)C(C)(C)CO
metabolite_detected: [2] | [3]

COC(=O)N[C@H](C(=O)N[C@@H](Cc1ccccc1)[C@@H](O)C=O)C(C)(C)C
metabolite_detected: [3]

COC(=O)N[C@H](C(=O)N[C@@H](Cc1ccccc1)[C@@H](O)CN(Cc1ccc(-c2ccccn2)cc1)NC(=O)[C@@H](N)C(C)(C)C)C(C)(C)C
metabolite_detected: Liver microsome [1] | [2] | [3]
